Assay [1] deals with T1, Delta-type opioid receptor (Mus musculus, UniProt P32300). In words: (§1) Inhibition of electrically evoked contractions in mouse vas deferens. The assay is classed as functional.
In assay [2] the target is T2, Delta-type opioid receptor (Rattus norvegicus, UniProt P33533). In words: Inhibition of [3H]- ]DSLET binding to delta receptor from rat brain membrane. The method in brief:
(§2)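 Displacement of 0.78 nM [3H]DSLET from rat brain membrane preparations, incubated 2 h at 0 °C. IC50 from log dose–displacement curves, converted to Ki via Cheng–Prusoff with a [3H]DSLET Kd of 2.6 nM.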

The target of assay [3] is T3, Mu-type opioid receptor (Rattus norvegicus, UniProt P33535). The assay is described as follows: Inhibition of [3H]- ]DAMGO binding to mu receptor from rat brain membrane. The procedure, abridged: (§3)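 Displacement of 0.72 nM [3H]DAMGO from rat brain membranes; 2 h incubation at 0 °C. IC50 read from log dose–displacement curves; Ki calculated by Cheng–Prusoff equation using Kd 1.3 nM for [3H]DAMGO.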

The target in assay [4] is Mu-type opioid receptor (Cavia porcellus, UniProt P97266). The assay is described as follows: Inhibition of electrically evoked contractions in Guinea pig ileum. The assay is classed as functional, tissue-based. The procedure, abridged: (§4)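 Isolated guinea pig ileum or mouse vas deferens, electrically stimulated; agonist IC50 taken as inhibition of evoked contractions from log dose–response curves. A [Leu5]enkephalin standard curve was run on each preparation and test IC50 values normalised to it. Antagonist Ke derived from IC50 ratio with and without a fixed antagonist concentration.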

In assay [5] the target is T3, Mu-type opioid receptor. The assay is described as follows: (§5) Inhibition of [3H]- ]DAMGO binding to Opioid receptor mu 1 from rat brain membrane. The procedure, abridged: as §3
In assay [6] the target is T2, Delta-type opioid receptor. The assay is described as follows: Inhibition of [3H]- ]DSLET binding to Opioid receptor delta 1 from rat brain membrane. The procedure, abridged: as §2
The target in assay [7] is T1, Delta-type opioid receptor. The assay is described as §1. In kind it is functional. The method in brief: as §4
The source holds these as a separate data set.

In assay [8] the target is T3, Mu-type opioid receptor. The assay is described as §5. The procedure, abridged: as §3
This is another data set of the same source.

In assay [9] the target is T2, Delta-type opioid receptor. In words: Inhibition of [3H]- ]DSLET binding to opioid receptor delta from rat brain membrane. The procedure, abridged: as §2
For assay [10], the target named is T3, Mu-type opioid receptor. The assay is described as follows: Inhibition of [3H]- ]DAMGO binding to opioid receptor mu from rat brain membrane.

Positions of bridges follow the written chain, without caps; N, C: chain ends. Non-standard residues stand in square brackets, D forms with d. Residues, ends and D or L forms follow the SMILES beside them. Tic = O=C(O)[C@@H]1Cc2ccccc2CN1; Aic = NC1(C(=O)O)Cc2ccccc2C1; Nle = CCCC[C@H](N)C(=O)O

T3 sequence (P33535 whole entry): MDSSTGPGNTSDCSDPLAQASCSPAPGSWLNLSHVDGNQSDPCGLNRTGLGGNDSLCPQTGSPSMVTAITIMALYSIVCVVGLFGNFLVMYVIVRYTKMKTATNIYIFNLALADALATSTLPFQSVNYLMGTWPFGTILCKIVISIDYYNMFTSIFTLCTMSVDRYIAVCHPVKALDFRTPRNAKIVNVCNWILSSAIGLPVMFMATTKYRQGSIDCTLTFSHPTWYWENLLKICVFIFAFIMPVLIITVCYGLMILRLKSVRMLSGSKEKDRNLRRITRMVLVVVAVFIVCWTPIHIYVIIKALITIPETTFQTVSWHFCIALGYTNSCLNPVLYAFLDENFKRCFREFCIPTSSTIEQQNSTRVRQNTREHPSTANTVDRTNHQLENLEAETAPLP
T2 sequence (P33533 whole entry): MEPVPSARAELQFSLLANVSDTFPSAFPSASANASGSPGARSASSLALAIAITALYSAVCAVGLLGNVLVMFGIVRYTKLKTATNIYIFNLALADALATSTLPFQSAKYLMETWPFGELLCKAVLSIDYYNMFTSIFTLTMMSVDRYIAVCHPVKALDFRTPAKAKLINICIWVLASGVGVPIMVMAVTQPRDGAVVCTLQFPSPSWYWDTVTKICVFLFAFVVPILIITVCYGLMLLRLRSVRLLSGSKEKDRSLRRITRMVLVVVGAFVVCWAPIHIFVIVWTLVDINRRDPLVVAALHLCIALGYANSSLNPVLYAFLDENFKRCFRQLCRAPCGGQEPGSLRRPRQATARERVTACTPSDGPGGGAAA
T1 sequence (P32300 whole entry): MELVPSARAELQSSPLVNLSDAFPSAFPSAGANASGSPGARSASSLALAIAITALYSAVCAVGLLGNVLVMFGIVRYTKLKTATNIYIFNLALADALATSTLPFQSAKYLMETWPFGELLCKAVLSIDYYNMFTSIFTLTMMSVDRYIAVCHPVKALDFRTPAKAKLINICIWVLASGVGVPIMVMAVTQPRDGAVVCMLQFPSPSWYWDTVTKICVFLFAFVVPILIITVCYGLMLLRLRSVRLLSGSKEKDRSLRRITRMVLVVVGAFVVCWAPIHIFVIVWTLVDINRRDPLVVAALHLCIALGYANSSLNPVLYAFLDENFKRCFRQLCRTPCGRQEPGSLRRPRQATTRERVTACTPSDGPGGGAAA
Mu-type opioid receptor (Cavia porcellus, UniProt P97266), sequence (P97266 whole entry): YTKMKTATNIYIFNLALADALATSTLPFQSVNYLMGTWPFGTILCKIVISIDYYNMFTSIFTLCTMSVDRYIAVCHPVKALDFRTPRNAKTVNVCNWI

The IC50 is the midpoint of a concentration-inhibition curve. As usually defined, the Ki is a dissociation constant, usually derived from enzyme kinetics or from competition with a known ligand. A lower Ki goes with tighter binding. On to `CC(C)[C@@H]1NC(=O)[C@@H](NC(=O)[C@H](Cc2ccccc2)NC(=O)[C@@H](C)NC(=O)[C@@H](N)Cc2ccc(O)cc2)CC(=O)NCCC[C@@H](C(N)=O)NC(=O)[C@H](C(C)C)NC1=O`, for which the IC50 in assay [1] was found to be 90.5 nM; against Mu-type opioid receptor [4] it was 251 nM. The Ki in assay [2] is 562 nM; on Mu-type opioid receptor [3], 338 nM.

With `CC(C)[C@H](NC(=O)[C@@H]1CCC(=O)NCCCC[C@@H](NC(=O)[C@@H](N)Cc2ccc(O)cc2)C(=O)N[C@@H](Cc2ccccc2)C(=O)N1)C(=O)N[C@H](C(=O)NCC(N)=O)C(C)C`, the IC50 worked out at 0.467 nM in [1] and 102 nM at Mu-type opioid receptor [4]. Also, the inhibitory constant (Ki) in assay [2] worked out at 3.66 nM; on Mu-type opioid receptor [3], 17.5 nM.

Turning to `CC(C)[C@H](NC(=O)[C@H](CC(=O)O)NC(=O)[C@@H](Cc1ccccc1)NC(=O)[C@@H](C)NC(=O)[C@@H](N)Cc1ccc(O)cc1)C(=O)N[C@H](C(=O)NCC(N)=O)C(C)C`, the inhibition constant Ki on Mu-type opioid receptor [5] worked out at 8650 nM; in [6], 67.2 nM. This molecule showed an IC50 on Mu-type opioid receptor [4] of 11900 nM.

With `CC(C)[C@@H]1NC(=O)[C@H](CC(=O)O)NC(=O)[C@H](Cc2ccccc2)NC(=O)[C@H](NC(=O)[C@@H](N)Cc2ccc(O)cc2)CCCCNC(=O)CC[C@@H](C(N)=O)NC(=O)[C@H](C(C)C)NC1=O`, the IC50 in [1] is 17.3 nM; against Mu-type opioid receptor [4] it was 380 nM. The inhibition constant Ki in assay [2] was 248 nM; at Mu-type opioid receptor [3] it was 891 nM.

`CCCC[C@H](NC(=O)[C@H](CC(C)C)NC(=O)[C@H](Cc1cnc[nH]1)NC(=O)[C@H](Cc1ccccc1)NC(=O)[C@@H](CCCC)NC(=O)[C@@H](N)Cc1ccc(O)cc1)C(=O)N[C@@H](CC(=O)O)C(N)=O`: the Ki in assay [2] worked out at 0.665 nM; at Mu-type opioid receptor [3] it was 117 nM. For the same molecule, the IC50 was determined as 0.712 nM in [7] and 241 nM at Mu-type opioid receptor [4].

With `CC(C)[C@@H]1NC(=O)[C@@H](NC(=O)[C@H](Cc2ccccc2)NC(=O)CNC(=O)[C@@H](N)Cc2ccc(O)cc2)CCC(=O)NCCCC[C@@H](C(N)=O)NC(=O)[C@H](C(C)C)NC1=O` (H-YGFEVVK-NH2; lactam 4-7), the values for the IC50 (in assay [1]; against Mu-type opioid receptor [4]) were 919 nM and 3880 nM, respectively. The inhibition constant Ki in [2] came to 724 nM; on Mu-type opioid receptor [3], 955 nM.

For `CC(C)[C@H](NC(=O)[C@H](CC(=O)O)NC(=O)[C@H](Cc1ccccc1)NC(=O)[C@@H]1Cc2ccccc2CN1C(=O)[C@@H](N)Cc1ccc(O)cc1)C(=O)N[C@H](C(=O)NCC(N)=O)C(C)C` (H-Y[Tic]FDVVG-NH2), the results for the IC50 (in assay [1]; on Mu-type opioid receptor [4]) were 22.8 nM and over 65000 nM, respectively. Also, the Ki at Mu-type opioid receptor [5] is 9230 nM; in [6], 6.49 nM.

Take `CCCC[C@H](NC(=O)[C@H](CC(C)C)NC(=O)[C@H](Cc1ccccc1)NC(=O)[C@H](Cc1ccccc1)NC(=O)[C@@H]1Cc2ccccc2CN1C(=O)[C@@H](N)Cc1ccc(O)cc1)C(=O)N[C@@H](CC(=O)O)C(N)=O` (H-Y[Tic]FFL[Nle]D-NH2): the IC50 (in [1]; at Mu-type opioid receptor [4]) was over 10000 nM in each case. In addition, the Ki came to 4150 nM at Mu-type opioid receptor [5] and 8.27 nM in assay [6].

For `CC(C)[C@H](NC(=O)[C@H](CC(=O)O)NC(=O)C1(NC(=O)[C@@H](C)NC(=O)[C@@H](N)Cc2ccc(O)cc2)Cc2ccccc2C1)C(=O)N[C@H](C(=O)NCC(N)=O)C(C)C` (H-Y[dA][Aic]DVVG-NH2), the concentration for half-maximal inhibition (IC50) in assay [1] worked out at 0.0803 nM; on Mu-type opioid receptor [4], 290 nM. In addition, the inhibitory constant (Ki) at Mu-type opioid receptor [5] was determined as 207 nM; in [6], 4.96 nM.

Turning to `CC(C)[C@H](NC(=O)[C@H](CC(=O)O)NC(=O)[C@@H]1Cc2ccccc2CN1C(=O)[C@@H](C)NC(=O)[C@@H](N)Cc1ccc(O)cc1)C(=O)N[C@H](C(=O)NCC(N)=O)C(C)C` (H-Y[dA][Tic]DVVG-NH2), the figures for the IC50 (in assay [1]; at Mu-type opioid receptor [4]) were 481 nM and 14500 nM, respectively. In addition, the Ki on Mu-type opioid receptor [5] stood at 15200 nM; on Mu-type opioid receptor [8], 4960 nM.

For the molecule `CC(C)[C@H](NC(=O)[C@H](CC(=O)O)NC(=O)C1(NC(=O)[C@@H](C)NC(=O)[C@@H](N)Cc2ccc(O)cc2)CCc2ccccc2C1)C(=O)N[C@H](C(=O)NCC(N)=O)C(C)C` (stereo in doubt; 2), the 50% inhibitory concentration (IC50) turned out to be 0.115 nM in assay [1] and 1820 nM against Mu-type opioid receptor [4]. For the same molecule, the Ki at Mu-type opioid receptor [5] worked out at 671 nM; in assay [6] it was 5.36 nM.

Consider `CC(C)[C@H](NC(=O)[C@H](CC(=O)O)NC(=O)C1(NC(=O)[C@@H](C)NC(=O)[C@@H](N)Cc2ccc(O)cc2)CCc2ccccc2C1)C(=O)N[C@H](C(=O)NCC(N)=O)C(C)C` (stereo in doubt; 3), for which the values for the IC50 (in assay [1]; against Mu-type opioid receptor [4]) were 0.163 nM and 1380 nM, respectively. The inhibition constant Ki in assay [9] was 6.52 nM; at Mu-type opioid receptor [10], 1410 nM.

As for `CSCC[C@H](NC(=O)[C@H](CC(C)C)NC(=O)[C@H](Cc1cnc[nH]1)NC(=O)[C@H](Cc1ccccc1)NC(=O)[C@@H](CCSC)NC(=O)[C@@H](N)Cc1ccc(O)cc1)C(=O)N[C@@H](CC(=O)O)C(N)=O` (stereo in doubt; 7) [DELTORPHIN A], the IC50 in assay [1] worked out at 98.3 nM; at Mu-type opioid receptor [4], 4420 nM. The Ki in assay [2] was found to be 290 nM; on Mu-type opioid receptor [3] it was 143 nM.

`CSCC[C@H](NC(=O)[C@H](CC(C)C)NC(=O)[C@H](Cc1cnc[nH]1)NC(=O)[C@H](Cc1ccccc1)NC(=O)[C@@H](CCSC)NC(=O)[C@@H](N)Cc1ccc(O)cc1)C(=O)N[C@@H](CC(=O)O)C(N)=O` (stereo in doubt; 12) [DELTORPHIN A]: the IC50 was found to be 0.695 nM in assay [1] and 281 nM against Mu-type opioid receptor [4]. The Ki in assay [2] was determined as 2.13 nM; on Mu-type opioid receptor [3], 415 nM.

`CC(C)[C@H](NC(=O)[C@H](CC(=O)O)NC(=O)[C@H](Cc1ccccc1)NC(=O)[C@@H](C)NC(=O)[C@@H](N)Cc1ccc(O)cc1)C(=O)N[C@H](C(=O)NCC(N)=O)C(C)C` [DELTORPHIN C] had an IC50 against Mu-type opioid receptor [4] of 854 nM. Also, the Ki in assay [9] was found to be 1.44 nM; at Mu-type opioid receptor [10], 262 nM.

The values above are taken from ChEMBL document CHEMBL1125327, “Conformationally restricted deltorphin analogues” (J Med Chem, 1992).
